Values after ≈ are worked out from the molar mass of the structure shown.
Key:
Type in all cases: functional
[1] = system: MCF7; test: Cytotoxicity against MCF7 cells at 10 uM; details: Homo sapiens
Outline: (§1)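 Cytotoxicity tested in KB, MCF7 and MCF7R cells with compounds at 10⁻⁵ M.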

[2] = system: KB; test: Cytotoxicity against KB cells at 10 uM; details: Homo sapiens; outline: as §1
[3] = system: MCF7R; test: Cytotoxicity against MCF7R cells at 10 uM; details: Homo sapiens; outline: as §1
[4] = system: Staphylococcus aureus; test: Increase in ciprofloxacine uptake in quinolone/macrolide-susceptible Staphylococcus aureus 1199 at 20 mg/L after 10 mins
Outline: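 Silicone-oil uptake assay. Cells were grown in LB to OD660 0.7–0.8, washed, and concentrated 20-fold in 100 mM phosphate pH 7.2 with 1 mM MgSO₄ and 0.4% glucose. After 5 min at 37 °C, ciprofloxacin was added at 10 mg/L. Timed samples were spun through silicone oil and the pellets lysed in 0.1 M glycine–HCl pH 3.0 at 100 °C for 10 min. Lysate fluorescence (ex 242/em 487 nm) was read against a standard curve and reported as ng per 10⁹ CFU.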

[5] = system: Staphylococcus aureus; test: Increase in ciprofloxacine uptake in quinolone/macrolide-resistant Staphylococcus aureus […] at 20 mg/L after 10 mins
Outline: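 Cells grown in LB to OD660 0.7–0.8, washed twice and concentrated 20-fold in 100 mM phosphate pH 7.2 with 1 mM MgSO4 and 0.4% glucose. Preincubated 5 min at 37 °C, then ciprofloxacin 10 mg/L added. Samples spun through silicone oil, pellets lysed in glycine–HCl pH 3.0 at 100 °C for 10 min. Fluorescence (ex 242/em 487 nm) read against a lysate standard curve, as ng per 10⁹ CFU.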

[6] = system: Staphylococcus aureus; test: Effect on ethidium bromide efflux in quinolone/macrolide-resistant Staphylococcus aureus NorA by measuring remaining initial ethidium concentration at 20 mg/L after 10 mins
Outline: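 S. aureus NorA 1199B grown in LB at 37 °C to A660 0.7–0.8, then loaded with EtBr (10 mg/L) plus CCCP (20 mg/L) for 10 min at 37 °C. Cells spun and resuspended in LB at 37 °C without EtBr, inhibitor added at resuspension. Fluorescence read continuously for 10 min and expressed as percentage of initial fluorescence. At least three experiments.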

[7] = system: Bacillus subtilis; test: Effect on ethium bromide efflux in Bacillus subtilis at 20 mg/L after 10 mins
Outline: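 B. subtilis ΔΔ (bmr::cat blt::erm) carried plasmid pBEV, which expresses NorA from a strong promoter. Cells were transferred into PBS pH 7.2 with 0.5% glucose at 37 °C. They were loaded with EtBr (10 mg/L) plus CCCP (20 mg/L) for 10 min at 37 °C, spun down and resuspended in LB without EtBr, adding the inhibitor at that point. Fluorescence was recorded continuously for 10 min and expressed as % of initial. Each experiment was done at least three times.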

[8] = system: Staphylococcus aureus; test: Antibacterial activity against quinolone/macrolide-susceptible Staphylococcus aureus ATCC 25923
Outline: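 MIC by twofold serial dilution in Mueller–Hinton broth with 10⁶ CFU/mL inoculum. Read as the lowest concentration with no visible growth after 18 h at 37 °C. Run in triplicate.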

[9] = system: Staphylococcus aureus; test: Antibacterial activity against quinolone/macrolide-susceptible Staphylococcus aureus ATCC 25923 assessed as growth
Outline: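 Single-concentration growth screen: compound added from DMSO solution to a final 100 mg/L in MH medium with 10⁶ CFU/mL bacteria. Incubated at 37 °C with growth read at 650 nm after 1, 2, 8 and 24 h. Ampicillin was the positive control and DMSO the negative control. Scored ++ for no growth, + for growth <10% of the negative control, – otherwise.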

[10] = system: MCF7R; test: Cytotoxicity against MCF7R cells at 0.25 nM; details: Homo sapiens
[11] = system: MCF7; test: Cytotoxicity against MCF7 cells at 0.25 nM; details: Homo sapiens
[12] = system: KB; test: Cytotoxicity against KB cells at 0.25 nM; details: Homo sapiens

| SMILES | inhibition at 10 µM [1] | inhibition at 10 µM [2] | inhibition at 10 µM [3] | further results |
| --- | --- | --- | --- | --- |
| COC(=O)/C(=C/c1c(-c2ccc(C#N)cc2)sc2ccccc12)NC(=O)c1ccccc1 | 0% | 24% | – | – |
| O=Cc1c(-c2ccccc2)sc2ccccc12 | 51% | 42% | 37% | Activity [4]: 0.08 a.u.; Activity [5]: 0.07 a.u.; Remaining ethidium fluorescence (% of initial) [6]: 72%; Activity [7]: 5% |
| O=Cc1c(-c2cccnc2)sc2ccccc12 | 3% | 18% | 0% | Remaining ethidium fluorescence (% of initial) [6]: 72% |
| N#Cc1c(-c2cccc(Cl)c2)sc2ccccc12 | 36% | 23% | 20% | – |
| FC(F)(F)COc1c(-c2cccnc2)sc2ccccc12 | – | – | – | MIC [8]: 100 µg/mL (≈ 323 µM) |
| N#Cc1ccccc1-c1sc2ccccc2c1OCC(F)(F)F | 49% | 56% | 39% | – |
| N#Cc1ccccc1-c1c(OCC(F)(F)F)sc2ccccc12 | 92% | 100% | 97% | – |
| O=Cc1c(-c2ccccc2)oc2ccccc12 | 47% | 67% | 37% | Remaining ethidium fluorescence (% of initial) [6]: 72% |
| N#Cc1ccccc1-c1sc2ccccc2c1C=O | 38% | 51% | 33% | – |
| COc1ccsc1-c1ccccc1C#N | 17% | 11% | 4% | – |
| O=Cc1ccsc1-c1ccccc1 | 16% | 33% | 0% | – |
| COc1cc(-c2cccnc2)sc1-c1cccnc1 | – | – | – | MIC [8]: 100 µg/mL (≈ 373 µM) |
| COc1ccc(-c2sc3ccccc3c2C=O)cc1 | 62% | 89% | 80% | – |
| O=Cc1c(-c2ccc(C(F)(F)F)cc2)sc2ccccc12 | 73% | 88% | 59% | – |
| O=Cc1c(-c2ccc(Cl)cc2)sc2ccccc12 | 69% | 67% | 35% | – |
| COc1c(-c2cccnc2)sc2ccccc12 | – | – | – | MIC [8]: 100 µg/mL (≈ 414 µM) |
| N#Cc1sc2ccccc2c1-c1cccnc1 | 18% | 37% | 22% | – |
| COc1cc(-c2cccc(C(F)(F)F)c2)sc1-c1cccnc1 | 0% | 7% | 0% | – |
| N#Cc1c(-c2ccc(Cl)cc2)sc2ccccc12 | 27% | 29% | 18% | – |
| COC(=O)C(Cc1c(-c2ccc(C#N)cc2)sc2ccccc12)NC(=O)c1ccccc1 (racemic) | 12% | 35% | 32% | Activity [9]: <10% |
| CC(=O)O[C@@]12CO[C@@H]1C[C@H](O)[C@@]1(C)C(=O)[C@H](O)C3=C(C)[C@@H](OC(=O)[C@H](O)[C@@H](NC(=O)OC(C)(C)C)c4ccccc4)C[C@@](O)([C@@H](OC(=O)c4ccccc4)[C@H]21)C3(C)C [DOCETAXEL] | – | – | – | inhibition at 0.00025 µM [10]: 4%; inhibition at 0.00025 µM [11]: 31%; inhibition at 0.00025 µM [12]: 87% |
| COC(=O)[C@H]1[C@H]2C[C@@H]3c4[nH]c5cc(OC)ccc5c4CCN3C[C@H]2C[C@@H](OC(=O)c2cc(OC)c(OC)c(OC)c2)[C@@H]1OC [RESERPINE] | – | – | – | Remaining ethidium fluorescence (% of initial) [6]: 72% |
